Data taken from ChEMBL document CHEMBL1144435, “Effects of positional and geometrical isomerism on the biological activity of some novel oxazolidinones” (2005).
Values after ≈ are worked out from the molar mass of the structure shown.

Legend:
[1] = tested on: Mycolicibacterium smegmatis; assay: In vitro minimum inhibitory concentration of compound against Mycobacterium smegmatis MTCC 006; assay type: functional
Enterococcus faecalis [2] = assay: In vitro minimum inhibitory concentration against vancomycin-resistant Enterococcus faecalis NCTC 12201; assay type: functional
Method in brief: (§1)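 Broth microdilution per NCCLS guidelines. Doubling dilutions from 32-1 µg/mL in Mueller Hinton medium. Final inoculum 1-5 × 10^5 cfu/mL. Plates incubated overnight in ambient air at 35 °C. Linezolid and streptomycin run as controls.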

Enterococcus faecium = assay: In vitro minimum inhibitory concentration against vancomycin-resistant Enterococcus faecium NCTC 12202; assay type: functional; method in brief: as §1
Staphylococcus aureus [3] = assay: In vitro minimum inhibitory concentration of compound against Staphylococcus aureus ATCC 49951 (Smith); assay type: functional; method in brief: as §1
Enterococcus faecalis [4] = assay: In vitro minimum inhibitory concentration against Enterococcus faecalis ATCC 29212; assay type: functional; method in brief: as §1
Staphylococcus aureus [5] = assay: In vitro minimum inhibitory concentration of compound against Methicillin-sensitive Staphylococcus aureus ATCC 29213; assay type: functional; method in brief: as §1
Staphylococcus aureus [6] = assay: In vitro minimum inhibitory concentration of compound against Methicillin-resistant Staphylococcus aureus ATCC 33591

SMILES | MIC [1] [µg/mL] | MIC (Enterococcus faecalis [2]) [µg/mL] | MIC (Enterococcus faecium) [µg/mL] | MIC (Staphylococcus aureus [3]) [µg/mL] | MIC (Enterococcus faecalis [4]) [µg/mL] | MIC (Staphylococcus aureus [5]) [µg/mL] | MIC (Staphylococcus aureus [6]) [µg/mL]
CC(=O)NC[C@H]1CN(c2ccc(/C=C(\C#N)n3nc4ccccc4n3)c(F)c2)C(=O)O1 | > 32 | 32 (≈ 76.1 µM) | 32 (≈ 76.1 µM) | 16 (≈ 38.1 µM) | 32 (≈ 76.1 µM) | 8 (≈ 19 µM) | 16 (≈ 38.1 µM)
CC(=O)NC[C@H]1CN(c2ccc(/C=C(/C#N)n3nnc4ccccc43)cc2)C(=O)O1 | > 32 | > 32 | > 32 | > 32 | > 32 | > 32 | > 32
CC(=O)NC[C@H]1CN(c2ccc(/C=C(\C#N)c3nc4ccccc4n3C)cc2)C(=O)O1 | > 32 | > 32 | > 32 | > 32 | > 32 | > 32 | 
C/C(S)=N/C[C@H]1CN(c2ccc(/C=C(\C#N)n3nc4ccccc4n3)cc2)C(=O)O1 | > 32 | 4 (≈ 9.56 µM) | 4 (≈ 9.56 µM) | 2 (≈ 4.78 µM) | 4 (≈ 9.56 µM) | 2 (≈ 4.78 µM) | 2 (≈ 4.78 µM)
CC(=O)NC[C@H]1CN(c2ccc(/C=C(\C#N)n3cnc4ccccc43)cc2)C(=O)O1 | > 32 | 32 (≈ 79.7 µM) | 32 (≈ 79.7 µM) | 16 (≈ 39.9 µM) | 32 (≈ 79.7 µM) | 16 (≈ 39.9 µM) | 16 (≈ 39.9 µM)
CC(=O)NC[C@H]1CN(c2ccc(/C=C(\C#N)n3nc4ccccc4n3)cc2)C(=O)O1 | > 32 | 8 (≈ 19.9 µM) | 8 (≈ 19.9 µM) | 8 (≈ 19.9 µM) | 8 (≈ 19.9 µM) | 8 (≈ 19.9 µM) | 8 (≈ 19.9 µM)
CC(=O)NC[C@H]1CN(c2ccc(/C=C(\C#N)c3nc4ccccc4s3)cc2)C(=O)O1 | > 32 | > 32 | > 32 | > 32 | > 32 | > 32 | 
CC(=O)NC[C@H]1CN(c2ccc(/C=C(\C#N)c3nc4ccccc4o3)cc2)C(=O)O1 | > 32 | > 32 | > 32 | > 32 | > 32 | > 32 | 
CC(=O)NC[C@H]1CN(c2ccc(/C=C(\C#N)n3nnc4ccccc43)cc2)C(=O)O1 | > 32 | 32 (≈ 79.5 µM) | 32 (≈ 79.5 µM) | 16 (≈ 39.8 µM) | 32 (≈ 79.5 µM) | 16 (≈ 39.8 µM) | 16 (≈ 39.8 µM)
CC(=O)NC[C@H]1CN(c2ccc(/C=C(\C#N)c3nc4ccccc4[nH]3)cc2)C(=O)O1 | > 32 | > 32 | > 32 | > 32 | > 32 | > 32 | 
CC(=O)NC[C@H]1CN(c2ccc(N3CCOCC3)c(F)c2)C(=O)O1 [LINEZOLID] | 2 (≈ 5.93 µM) |  | 2 (≈ 5.93 µM) |  |  |  | 
CN[C@@H]1[C@H](O[C@H]2[C@H](O[C@H]3[C@H](O)[C@@H](O)[C@H](N=C(N)N)[C@@H](O)[C@@H]3N=C(N)N)O[C@@H](C)[C@]2(O)C=O)O[C@@H](CO)[C@H](O)[C@H]1O [STREPTOMYCIN] | 0.5 (≈ 0.86 µM) | > 32 | 32 (≈ 55 µM) | 2 (≈ 3.44 µM) | > 32 | 4 (≈ 6.88 µM) | > 32
